System: U2OS
Assay: Multiplex assay against U2OS
Format: toxicity, cell-based
Settings: human
Summary of the method: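 Live cells were stained at seeding with Hoechst33342, BioTracker Green Microtubule Cytoskeleton Dye, MitoTracker Red and Annexin V Alexa Fluor 680, then imaged on a CQ1 microscope at 37°C and 5% CO2 after compound addition. CellPathfinder machine-learning gating split cells into Hoechst high-intensity objects or normal cells. Normal cells were split into healthy, pyknosed or fragmented nuclei, and pyknosed cells into mitotic or apoptotic. Tubulin, mitochondrial-mass and membrane-permeability phenotypes are per cents of healthy-nucleus cells.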

[1] = 12 h, 1 µM, compound concentration 1 uM, replicate 1
[2] = 12 h, 1 µM, compound concentration 1 uM, replicate 2
[3] = 12 h, 10 µM, compound concentration 10 uM, replicate 1
[4] = 12 h, 10 µM, compound concentration 10 uM, replicate 2
[5] = 24 h, 1 µM, compound concentration 1 uM, replicate 1
[6] = 24 h, 1 µM, compound concentration 1 uM, replicate 2
[7] = 24 h, 10 µM, compound concentration 10 uM, replicate 1
[8] = 24 h, 10 µM, compound concentration 10 uM, replicate 2
[9] = 48 h, 1 µM, compound concentration 1 uM, replicate 1
[10] = 48 h, 1 µM, compound concentration 1 uM, replicate 2
[11] = 48 h, 10 µM, compound concentration 10 uM, replicate 1
[12] = 48 h, 10 µM, compound concentration 10 uM, replicate 2

CN(C)CC#Cc1ccc(OCCCc2sc(N3CCc4cccc(C(=O)Nc5nc6ccccc6s5)c4C3)nc2C(=O)O)c(F)c1 [A-1155463]
Population Apoptotic (%) [1]: 63%
Population Fragmented Nuclei (%) [1]: 13%
Population Healthy Nuclei (%) [1]: 65%
Population Hoechst High Intensity Objects (%) [1]: 12%
Population Membrane Permeable-Phenotype (%) [1]: 14%
Population Mitochondria Different-Phenotype (%) [1]: 14%
Population Mitotic Cells (%) [1]: 36%
Population Normal (%) [1]: 87%
Population Pyknosed Nuclei (%) [1]: 21%
Population Tubulin-Different-Phenotype (%) [1]: 11%
Total Cell Count [1]: 175
Population Apoptotic (%) [2]: 66%
Population Fragmented Nuclei (%) [2]: 39%
Population Healthy Nuclei (%) [2]: 53%
Population Hoechst High Intensity Objects (%) [2]: 4%
Population Membrane Permeable-Phenotype (%) [2]: 13%
Population Mitochondria Different-Phenotype (%) [2]: 31%
Population Mitotic Cells (%) [2]: 33%
Population Normal (%) [2]: 95%
Population Pyknosed Nuclei (%) [2]: 7%
Population Tubulin-Different-Phenotype (%) [2]: 27%
Total Cell Count [2]: 86
Population Apoptotic (%) [3]: 61%
Population Fragmented Nuclei (%) [3]: 25%
Population Healthy Nuclei (%) [3]: 55%
Population Hoechst High Intensity Objects (%) [3]: 6%
Population Membrane Permeable-Phenotype (%) [3]: 8%
Population Mitochondria Different-Phenotype (%) [3]: 15%
Population Mitotic Cells (%) [3]: 38%
Population Normal (%) [3]: 93%
Population Pyknosed Nuclei (%) [3]: 19%
Population Tubulin-Different-Phenotype (%) [3]: 13%
Total Cell Count [3]: 189
Population Apoptotic (%) [4]: 86%
Population Fragmented Nuclei (%) [4]: 33%
Population Healthy Nuclei (%) [4]: 42%
Population Hoechst High Intensity Objects (%) [4]: 5%
Population Membrane Permeable-Phenotype (%) [4]: 24%
Population Mitochondria Different-Phenotype (%) [4]: 16%
Population Mitotic Cells (%) [4]: 13%
Population Normal (%) [4]: 94%
Population Pyknosed Nuclei (%) [4]: 23%
Population Tubulin-Different-Phenotype (%) [4]: 25%
Total Cell Count [4]: 133
Population Apoptotic (%) [5]: 47%
Population Fragmented Nuclei (%) [5]: 19%
Population Healthy Nuclei (%) [5]: 58%
Population Hoechst High Intensity Objects (%) [5]: 5%
Population Membrane Permeable-Phenotype (%) [5]: 11%
Population Mitochondria Different-Phenotype (%) [5]: 15%
Population Mitotic Cells (%) [5]: 52%
Population Normal (%) [5]: 94%
Population Pyknosed Nuclei (%) [5]: 21%
Population Tubulin-Different-Phenotype (%) [5]: 6%
Total Cell Count [5]: 222
Population Apoptotic (%) [6]: 50%
Population Fragmented Nuclei (%) [6]: 36%
Population Healthy Nuclei (%) [6]: 54%
Population Hoechst High Intensity Objects (%) [6]: 7%
Population Membrane Permeable-Phenotype (%) [6]: 13%
Population Mitochondria Different-Phenotype (%) [6]: 32%
Population Mitotic Cells (%) [6]: 50%
Population Normal (%) [6]: 92%
Population Pyknosed Nuclei (%) [6]: 9%
Population Tubulin-Different-Phenotype (%) [6]: 28%
Total Cell Count [6]: 92
Population Apoptotic (%) [7]: 58%
Population Fragmented Nuclei (%) [7]: 20%
Population Healthy Nuclei (%) [7]: 51%
Population Hoechst High Intensity Objects (%) [7]: 5%
Population Membrane Permeable-Phenotype (%) [7]: 13%
Population Mitochondria Different-Phenotype (%) [7]: 23%
Population Mitotic Cells (%) [7]: 41%
Population Normal (%) [7]: 94%
Population Pyknosed Nuclei (%) [7]: 27%
Population Tubulin-Different-Phenotype (%) [7]: 12%
Total Cell Count [7]: 194
Population Apoptotic (%) [8]: 81%
Population Fragmented Nuclei (%) [8]: 32%
Population Healthy Nuclei (%) [8]: 45%
Population Hoechst High Intensity Objects (%) [8]: 10%
Population Membrane Permeable-Phenotype (%) [8]: 20%
Population Mitochondria Different-Phenotype (%) [8]: 14%
Population Mitotic Cells (%) [8]: 18%
Population Normal (%) [8]: 89%
Population Pyknosed Nuclei (%) [8]: 22%
Population Tubulin-Different-Phenotype (%) [8]: 21%
Total Cell Count [8]: 135
Population Apoptotic (%) [9]: 67%
Population Fragmented Nuclei (%) [9]: 24%
Population Healthy Nuclei (%) [9]: 46%
Population Hoechst High Intensity Objects (%) [9]: 10%
Population Membrane Permeable-Phenotype (%) [9]: 7%
Population Mitochondria Different-Phenotype (%) [9]: 18%
Population Mitotic Cells (%) [9]: 32%
Population Normal (%) [9]: 89%
Population Pyknosed Nuclei (%) [9]: 29%
Population Tubulin-Different-Phenotype (%) [9]: 10%
Total Cell Count [9]: 285
Population Apoptotic (%) [10]: 77%
Population Fragmented Nuclei (%) [10]: 28%
Population Healthy Nuclei (%) [10]: 51%
Population Hoechst High Intensity Objects (%) [10]: 5%
Population Membrane Permeable-Phenotype (%) [10]: 19%
Population Mitochondria Different-Phenotype (%) [10]: 43%
Population Mitotic Cells (%) [10]: 22%
Population Normal (%) [10]: 94%
Population Pyknosed Nuclei (%) [10]: 20%
Population Tubulin-Different-Phenotype (%) [10]: 36%
Total Cell Count [10]: 117
Population Apoptotic (%) [11]: 74%
Population Fragmented Nuclei (%) [11]: 26%
Population Healthy Nuclei (%) [11]: 32%
Population Hoechst High Intensity Objects (%) [11]: 9%
Population Membrane Permeable-Phenotype (%) [11]: 23%
Population Mitochondria Different-Phenotype (%) [11]: 38%
Population Mitotic Cells (%) [11]: 25%
Population Normal (%) [11]: 90%
Population Pyknosed Nuclei (%) [11]: 40%
Population Tubulin-Different-Phenotype (%) [11]: 11%
Total Cell Count [11]: 246
Population Apoptotic (%) [12]: 81%
Population Fragmented Nuclei (%) [12]: 34%
Population Healthy Nuclei (%) [12]: 35%
Population Hoechst High Intensity Objects (%) [12]: 8%
Population Membrane Permeable-Phenotype (%) [12]: 57%
Population Mitochondria Different-Phenotype (%) [12]: 51%
Population Mitotic Cells (%) [12]: 18%
Population Normal (%) [12]: 91%
Population Pyknosed Nuclei (%) [12]: 29%
Population Tubulin-Different-Phenotype (%) [12]: 57%
Total Cell Count [12]: 139
